The results in this text go back to ChEMBL document CHEMBL3045565, “Microwave synthesis, characterization and bio-efficacy evaluation of novel chalcone based 6-carbethoxy-2-cyclohexen-1-one and 2H-indazol-3-ol derivatives” (Eur J Med Chem, 2013).

What is called LC50 is the concentration lethal to half of the exposed cells or organisms.

Common to all, as to format: functional
One assay concerns Staphylococcus aureus. As to the kind of experiment: Antibacterial activity against Staphylococcus aureus MTCC 3160 assessed as growth inhibition at 100 ug/disk after 24 hr by disk diffusion method. The note with it: MTCC 3160, 24 h, read-out: DIZ. Summed up:
(§1)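 Disk diffusion on nutrient agar. Strains kept on NA slants at 37 °C and subcultured in nutrient broth before testing. A log-phase culture was spread on solidified medium, and sterile disks were loaded with compound from DMSO stock. DMSO served as control, with commercial antibiotics for reference. Plates ran 24 h at 37 °C, and inhibition zones (mm) were read in quadruplicate.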
In general terms: In agar diffusion tests the substance spreads into inoculated agar from a disc or well.

The subject of the next assay is Dickeya chrysanthemi. As to the kind of experiment: Antibacterial activity against Erwinia chrysanthemi ITCC B-40 assessed as as growth inhibition at 100 ug/disk after 24 hr by disk diffusion method. Conditions: ITCC B-40, 24 h, read-out: DIZ. Summed up:
as §1

A further assay deals with Bacillus pumilus. As to the kind of experiment: Antibacterial activity against Bacillus pumilus MTCC 2466 assessed as growth inhibition at 100 ug/disk after 24 hr by disk diffusion method. The note with it: MTCC 2466, 24 h, read-out: DIZ. The method in brief:
as §1

In another assay the test system is Rhizoctonia solani. Briefly: Antifungal activity against Rhizoctonia solani ITCC 5563 by food poisoning method. The method in brief:
(§2)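 Poisoned food technique on PDA at several concentrations. A 5 mm mycelial plug from the growing edge of a 2-week-old colony was placed inoculum-side down at the plate centre. Plates incubated at 27 °C until control growth was nearly complete. Colony diameter measured, percent inhibition calculated against control, LC50 derived. Four replicates per treatment.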

Another assay concerns Pseudomonas aeruginosa. As to the kind of experiment: Antibacterial activity against Pseudomonas aeruginosa MTCC 2581 assessed as growth inhibition at 100 ug/disk after 24 hr by disk diffusion method. The note with it: MTCC 2581, 24 h, read-out: DIZ. The method in brief: as §1
For another assay, the system named is Klebsiella pneumoniae. Briefly: Antibacterial activity against Klebsiella pneumoniae MTCC 7028 assessed as growth inhibition at 100 ug/disk after 24 hr by disk diffusion method. The note with it: MTCC 7028, 24 h, read-out: DIZ. The method in brief: as §1
The subject of the next assay is Athelia rolfsii. Briefly: Antifungal activity against Athelia rolfsii ITCC 6181 by food poisoning method. Conditions: Agroathelia rolfsii. The method in brief: as §2
For assay [1], the system named is Radical scavenging activity. Briefly: Antioxidant activity assessed as DPPH free radical scavenging activity after 20 min by UV-Vis spectrophotometric analysis. Also on record: concentration or dose not given beside the values. The method in brief:
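DPPH radical scavenging: samples were held at room temperature for 20 min in the dark, and absorbance was read at 517 nm. The control contained DMSO without compound, and methanol was used for baseline correction. Scavenging percentage was calculated from the absorbances.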
(Loss of DPPH colour is used to gauge radical scavenging.)

In another assay the test system is Bacillus thuringiensis. Briefly: Antibacterial activity against Bacillus thuringiensis MTCC 6941 assessed as growth inhibition at 100 ug/disk after 24 hr by disk diffusion method. Conditions: MTCC 6941, 24 h, read-out: DIZ. The method in brief: as §1
The test system of the next assay is Xanthomonas oryzae. As to the kind of experiment: Antibacterial activity against Xanthomonas oryzae ITCC B-47 assessed as as growth inhibition at 100 ug/disk after 24 hr by disk diffusion method. Conditions: ITCC B-47, 24 h, read-out: DIZ.

The structures appear in SMILES notation. Values after ≈ are worked out from the molar mass of the structure shown.

On to `CCOC(=O)C1C(=O)C=C(c2ccc(OC)cc2)CC1c1ccc(OC)c(OC)c1` (stereo unspecified), for which the zone of inhibition at 100 µg/disc in the assay on Staphylococcus aureus, in the assay on Dickeya chrysanthemi, with Bacillus pumilus, in the assay with Pseudomonas aeruginosa, with Klebsiella pneumoniae and in the assay on Bacillus thuringiensis was 0 mm each time. Besides, the zone of inhibition at 100 µg/disc with Xanthomonas oryzae worked out at 0 mm. The 50% lethal concentration (LC50) with Rhizoctonia solani is 34 µg/mL (≈ 82.8 µM); in the assay with Athelia rolfsii, 315 µg/mL (≈ 767 µM). In addition, the Activity in assay [1] was 4.71%.
Regarding `CCOC(=O)C1C(=O)C=C(c2ccc(OC)c(OC)c2)CC1c1ccc(OC)cc1` (stereo unspecified), the zone of inhibition at 100 µg/disc is 0 mm with Staphylococcus aureus; 10 mm with Dickeya chrysanthemi; 0 mm in the assay on Bacillus pumilus; 0 mm with Pseudomonas aeruginosa; 0 mm with Klebsiella pneumoniae; 0 mm in the assay on Bacillus thuringiensis. For the same molecule, the zone of inhibition at 100 µg/disc with Xanthomonas oryzae stood at 0 mm. The LC50 in the assay with Athelia rolfsii is 504 µg/mL (≈ 1230 µM). In addition, the Activity in assay [1] came to 11.3%.
In the case of `CCCCC(O)(Cn1cncn1)c1ccc(Cl)cc1Cl` (stereo unspecified) [HEXACONAZOLE], the LC50 in the assay with Rhizoctonia solani was 1.12 µg/mL (≈ 3.56 µM); in the assay on Athelia rolfsii it was 1.27 µg/mL (≈ 4.04 µM).
For the molecule `CCOC(=O)C1C(=O)C=C(c2ccccc2)CC1c1ccc(OC)c(OC)c1` (stereo unspecified), the zone of inhibition at 100 µg/disc in the assay with Staphylococcus aureus stood at 0 mm; with Dickeya chrysanthemi, 0 mm; in the assay on Bacillus pumilus, 0 mm; in the assay with Pseudomonas aeruginosa it was 5 mm; in the assay on Klebsiella pneumoniae, 0 mm; in the assay with Bacillus thuringiensis, 0 mm. In addition, the zone of inhibition at 100 µg/disc with Xanthomonas oryzae came out at 0 mm. Moreover, the values for the LC50 in the assay on Rhizoctonia solani and with Athelia rolfsii were 198 µg/mL (≈ 520 µM) and 323 µg/mL (≈ 849 µM), respectively. Moreover, the Activity in assay [1] was determined as 4.23%.
Turning to `CCOC(=O)C1C(=O)C=C(c2ccc(F)cc2)CC1c1ccccc1` (stereo unspecified), the zone of inhibition at 100 µg/disc with Staphylococcus aureus came out at 0 mm; with Dickeya chrysanthemi, 10 mm; with Bacillus pumilus, 0 mm; in the assay with Pseudomonas aeruginosa, 0 mm; in the assay with Klebsiella pneumoniae it was 10 mm; in the assay with Bacillus thuringiensis, 0 mm. Moreover, the zone of inhibition at 100 µg/disc in the assay on Xanthomonas oryzae was determined as 0 mm. Moreover, the LC50 in the assay on Rhizoctonia solani amounted to 35 µg/mL (≈ 103 µM); in the assay on Athelia rolfsii it was 319 µg/mL (≈ 943 µM). Besides, the Activity in assay [1] was found to be 3.86%.
`CCOC(=O)C1C(=O)C=C(c2ccccc2)CC1c1cc(OC)c(OC)c(OC)c1` (stereo unspecified): the zone of inhibition at 100 µg/disc with Staphylococcus aureus, in the assay with Dickeya chrysanthemi, in the assay with Bacillus pumilus, with Pseudomonas aeruginosa, in the assay on Klebsiella pneumoniae and in the assay with Bacillus thuringiensis was 0 mm each time. For the same molecule, the zone of inhibition at 100 µg/disc in the assay on Xanthomonas oryzae amounted to 0 mm. For the same molecule, the LC50 in the assay with Rhizoctonia solani is 139 µg/mL (≈ 339 µM); in the assay with Athelia rolfsii it was 365 µg/mL (≈ 889 µM). Besides, the Activity in [1] was 1.69%.
For `CCOC(=O)C1C(=O)C=C(c2ccccc2)CC1c1ccc(C)cc1` (stereo unspecified), the zone of inhibition at 100 µg/disc was found to be 0 mm in the assay on Staphylococcus aureus; 0 mm in the assay on Dickeya chrysanthemi; 0 mm in the assay with Bacillus pumilus; 0 mm in the assay with Pseudomonas aeruginosa; 5 mm in the assay on Klebsiella pneumoniae; 0 mm in the assay with Bacillus thuringiensis. Further, in the assay on Xanthomonas oryzae, the zone of inhibition at 100 µg/disc amounted to 0 mm. Also, the LC50 worked out at 233 µg/mL (≈ 697 µM) in the assay with Rhizoctonia solani and 316 µg/mL (≈ 945 µM) in the assay on Athelia rolfsii. Also, in assay [1], the Activity is 4.17%.
Consider `Cc1ccc(/C=C/C(=O)c2ccc(C)cc2)cc1` [4,4'-DIMETHYLCHALCONE], for which the zone of inhibition at 100 µg/disc with Staphylococcus aureus, with Dickeya chrysanthemi, in the assay with Bacillus pumilus, in the assay on Pseudomonas aeruginosa, with Klebsiella pneumoniae and in the assay on Bacillus thuringiensis was 0 mm throughout. Moreover, in the assay on Xanthomonas oryzae, the zone of inhibition at 100 µg/disc was 0 mm. For the same molecule, the LC50 is 635 µg/mL (≈ 2690 µM) in the assay with Rhizoctonia solani and 549 µg/mL (≈ 2320 µM) in the assay on Athelia rolfsii. The Activity in assay [1] worked out at 1.19%.
`COc1ccc(/C=C/C(=O)c2ccc(C)cc2)cc1OC`: the zone of inhibition at 100 µg/disc in the assay on Staphylococcus aureus, in the assay with Dickeya chrysanthemi, in the assay on Bacillus pumilus, in the assay on Pseudomonas aeruginosa, in the assay with Klebsiella pneumoniae and in the assay on Bacillus thuringiensis was 0 mm each time. Moreover, in the assay on Xanthomonas oryzae, the zone of inhibition at 100 µg/disc was determined as 0 mm. In addition, the LC50 turned out to be 107 µg/mL (≈ 379 µM) with Rhizoctonia solani and 587 µg/mL (≈ 2080 µM) in the assay on Athelia rolfsii. In assay [1], the Activity is 0.71%.
Consider `CCOC(=O)C1C(=O)C=C(c2ccc(C)cc2)CC1c1cc(OC)c(OC)c(OC)c1` (stereo unspecified), for which the zone of inhibition at 100 µg/disc in the assay with Staphylococcus aureus, with Dickeya chrysanthemi, in the assay with Bacillus pumilus, in the assay on Pseudomonas aeruginosa, in the assay on Klebsiella pneumoniae and in the assay with Bacillus thuringiensis was 0 mm each time. In the assay with Xanthomonas oryzae, the zone of inhibition at 100 µg/disc came out at 0 mm. In addition, the 50% lethal concentration (LC50) in the assay on Rhizoctonia solani stood at 118 µg/mL (≈ 278 µM); in the assay with Athelia rolfsii it was 345 µg/mL (≈ 813 µM). Further, in [1], the Activity is 4.52%.
With `CCOC(=O)C1C(=O)C=C(c2ccc(C)cc2)CC1c1ccc(C)cc1` (stereo unspecified), the zone of inhibition at 100 µg/disc with Staphylococcus aureus stood at 0 mm; in the assay with Dickeya chrysanthemi, 0 mm; in the assay with Bacillus pumilus, 0 mm; in the assay on Pseudomonas aeruginosa, 10 mm; in the assay on Klebsiella pneumoniae it was 5 mm; with Bacillus thuringiensis it was 0 mm. In the assay with Xanthomonas oryzae, the zone of inhibition at 100 µg/disc was 0 mm. For the same molecule, the LC50 in the assay with Rhizoctonia solani came to 231 µg/mL (≈ 663 µM); in the assay on Athelia rolfsii it was 321 µg/mL (≈ 921 µM). Also, in assay [1], the Activity is 3.54%.
For the molecule `O=C(/C=C/c1ccccc1)c1ccccc1` [CHALCONE], the zone of inhibition at 100 µg/disc is 5 mm in the assay on Staphylococcus aureus; 10 mm in the assay with Dickeya chrysanthemi; 0 mm in the assay on Bacillus pumilus; 10 mm with Pseudomonas aeruginosa; 0 mm in the assay on Klebsiella pneumoniae; 0 mm in the assay on Bacillus thuringiensis. For the same molecule, the zone of inhibition at 100 µg/disc in the assay on Xanthomonas oryzae turned out to be 0 mm. The values for the LC50 in the assay with Rhizoctonia solani and in the assay with Athelia rolfsii were 2.49 µg/mL (≈ 12 µM) and 674 µg/mL (≈ 3240 µM), respectively. The Activity in [1] is 9.11%.
For the molecule `CCOC(=O)C1C(=O)C=C(c2ccc(C)cc2)CC1c1ccc(OC)c(OC)c1` (stereo unspecified), the zone of inhibition at 100 µg/disc in the assay with Staphylococcus aureus, in the assay with Dickeya chrysanthemi, in the assay with Bacillus pumilus, in the assay on Pseudomonas aeruginosa, in the assay with Klebsiella pneumoniae and with Bacillus thuringiensis was 0 mm throughout. For the same molecule, the zone of inhibition at 100 µg/disc in the assay with Xanthomonas oryzae was determined as 0 mm. In addition, the LC50 in the assay with Rhizoctonia solani came to 189 µg/mL (≈ 479 µM); in the assay with Athelia rolfsii, 317 µg/mL (≈ 804 µM). The Activity in assay [1] turned out to be 7.38%.
Turning to `CCOC(=O)C1C(=O)C=C(c2ccc([N+](=O)[O-])cc2)CC1c1ccc2c(c1)OCO2` (stereo unspecified), the zone of inhibition at 100 µg/disc with Staphylococcus aureus came to 0 mm; with Dickeya chrysanthemi, 10 mm; in the assay on Bacillus pumilus it was 0 mm; in the assay with Pseudomonas aeruginosa it was 0 mm; with Klebsiella pneumoniae, 0 mm; in the assay on Bacillus thuringiensis it was 0 mm. Also, the zone of inhibition at 100 µg/disc in the assay on Xanthomonas oryzae is 0 mm. For the same molecule, the LC50 with Rhizoctonia solani was determined as 29 µg/mL (≈ 70.8 µM); in the assay with Athelia rolfsii, 4310 µg/mL (≈ 10500 µM). In assay [1], the Activity amounted to 3.6%.
Consider `CCOC(=O)C1C(=O)C=C(c2ccc(Cl)c(Cl)c2)CC1c1ccc(OC)cc1` (stereo unspecified), for which the zone of inhibition at 100 µg/disc with Staphylococcus aureus, with Dickeya chrysanthemi, in the assay on Bacillus pumilus, in the assay with Pseudomonas aeruginosa, in the assay on Klebsiella pneumoniae and in the assay with Bacillus thuringiensis was 0 mm throughout. For the same molecule, the zone of inhibition at 100 µg/disc with Xanthomonas oryzae amounted to 0 mm. Also, the median lethal concentration (LC50) was determined as 1040 µg/mL (≈ 2490 µM) in the assay with Rhizoctonia solani and 6110 µg/mL (≈ 14600 µM) with Athelia rolfsii. Also, the Activity in assay [1] is 2.92%.
`CCOC(=O)C1C(=O)C=C(c2ccc3c(c2)OCO3)CC1c1ccc(OC)cc1` (stereo unspecified): the zone of inhibition at 100 µg/disc in the assay with Staphylococcus aureus, in the assay with Dickeya chrysanthemi, in the assay with Bacillus pumilus, in the assay with Pseudomonas aeruginosa, with Klebsiella pneumoniae and in the assay with Bacillus thuringiensis was 0 mm throughout. For the same molecule, the zone of inhibition at 100 µg/disc with Xanthomonas oryzae was determined as 0 mm. In addition, the figures for the LC50 with Rhizoctonia solani and in the assay with Athelia rolfsii were 396 µg/mL (≈ 1000 µM) and 380 µg/mL (≈ 963 µM), respectively. In addition, the Activity in assay [1] turned out to be 4.26%.
